Compounds with a hit are over-represented: about 3.1% of the library has one in this group of screens.
PP1 counter = counter-screen for PP5 inhibitors: inhibitors of human PP1-alpha. purified PP1alpha, OMFP fluorescence. inhibition, % at 6.7 µM. 320,000 tested, 0.9% active;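 active = inhibition above the mean inhibition of all tested compounds plus 3 SD, computed separately for each screening campaign, cut at about 15% in these data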
Target sequence (P62136 whole entry, looked up): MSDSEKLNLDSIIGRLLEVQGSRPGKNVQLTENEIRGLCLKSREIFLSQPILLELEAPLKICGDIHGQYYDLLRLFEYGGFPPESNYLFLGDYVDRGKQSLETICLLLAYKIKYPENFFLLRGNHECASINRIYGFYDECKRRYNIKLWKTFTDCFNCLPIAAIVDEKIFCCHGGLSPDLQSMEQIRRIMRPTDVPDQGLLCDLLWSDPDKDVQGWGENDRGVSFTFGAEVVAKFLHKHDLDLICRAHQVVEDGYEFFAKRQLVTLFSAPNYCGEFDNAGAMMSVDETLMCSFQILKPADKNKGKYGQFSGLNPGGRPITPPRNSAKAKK
NadD block = NadD (S. aureus) enzyme inhibition. purified NadD enzyme, colorimetric absorbance read-out. 360,000 tested, 0.78% active. inhibition, % at 20 µM. AID 602399; in the data active = inhibition above about 26%
HCV core dimer = blocks dimerization of HCV core protein. TR-FRET GST/Flag-core106 dimerization, 1536-well. inhibition, % at 5 µM. 300,000 tested, 0.33% active;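 active = inhibition above the mean of all tested compounds plus 3 SD, set per screening campaign, cut at about 45% in these data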
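System – GST-tagged and Flag-tagged HCV core protein residues 1-106 · Repeats – one well for each compound · Technique – TR-FRET 671 and 617 nm emission · Doses – one concentration, 5 µM, in 0.5% DMSO · Times – 4 h, 22.5 °C incubation · Also added – Eu donor and XL665 acceptor anti-tag antibodies · Measure – percent inhibition of core106 dimerization signal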
Myeloid diff 2 = compounds promoting myeloid differentiation; ER-HoxA9 myeloid progenitors, lysozyme-GFP differentiation, flow cytometry; calls only at 10 µM; 360,000 tested, 1% active;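 active = normalized GFP-positive differentiation at or above the plate's own cutoff, the solvent-only control mean plus 3 SD; inconclusive = no clear call, values can overlap the other calls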;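 note: cells exposed to compound for four days before flow analysis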
CTSL1 counter = cathepsin L1 inhibition, PFM18AAP counter-screen; recombinant F. hepatica cathepsin L1, Z-Leu-Arg-MCA fluorescence; 300,000 tested, 0.49% active; inhibition, % at 5.96 µM;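 active = inhibition above the mean of all tested compounds plus 3 SD, set per screening campaign, cut at about 17% in these data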
PP5 primary = PP5 (human) phosphatase inhibition | P53041 | AID 1987 | purified PP5c, OMFP substrate fluorescence | inhibition, % at 6.7 µM | 320,000 tested, 0.18% active;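 active = inhibition above the campaign's mean inhibition across all tested compounds plus 3 SD, cut at about 9.5% in these data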
Numbers stand for hits; n = inactive; u = inconclusive; x = no result shown; + = active, no number; ! = not active in a repeat.

SMILES	PP1 counter	NadD block	HCV core dimer	Myeloid diff 2	CTSL1 counter	PP5 primary
CCc1ccc(S(=O)(=O)/N=C2/C=C(Sc3ncn[nH]3)C(=O)c3ccccc32)cc1	n	70.6	n	n	100.3	n
CC(=O)Nc1cccc(NC(=O)c2ccc([N+](=O)[O-])cc2Cl)c1	n	n	n	n	n	n
CCNC(=S)NN=C1CCC(C(C)(C)C)CC1 (stereo not given)	n	n	n	n	n	n
COc1cc2c(cc1OC)C(C)N(CCN1C(=O)c3ccccc3C1=O)CC2 (stereo not given)	n	n	n	+	n	n
Cc1nc2ccc(C(=O)N(C)Cc3ccccc3)cn2c1N(C)C(=O)CCc1ccccc1	x	n	x	n	x	x
N#CC1=C2SCN(c3ccccc3)CN2C(=O)CC1c1c(Cl)cccc1Cl (stereo not given)	n	n	n	n	n	n
Cc1ccc(CN=c2c([N+](=O)[O-])nn(-c3ccc(Cl)cc3)n2O)cc1	n	n	n	n	n	n
O=C(c1ccccc1)[C@@H]1[C@@H]2C(=O)N(c3ccc(F)cc3)C(=O)[C@@H]2C2CCCN21 (stereo not given in full)	n	n	n	n	n	n
CC1CCN(C(=O)CN2C(=O)C(C)(C)Oc3ccc(C(=O)NC(C)C)cc32)CC1	n	n	n	n	n	n
COc1ccc(-c2nn(-c3ccccc3)cc2C(=O)Nc2cccc(C(=O)O)c2)cc1[N+](=O)[O-]	n	n	n	n	n	n
COc1cc(OC)cc(C(=O)N/N=C\c2ccoc2)c1	n	n	n	n	n	n
CN(C(=O)c1ccc(NC(=O)Cc2ccc(NC(=O)C3CCCN(C(=O)C4CCCCC4)C3)cc2)cc1)C1CC1 (stereo not given)	n	n	x	n	x	n
COc1ccccc1CNc1nc(NCc2ccccc2OC)c2sccc2n1	x	n	x	n	x	x
Clc1cccc(-c2nnc(SC/C=C/c3ccccc3)n2Cc2ccco2)c1	16.0	n	n	n	n	n
CCOC(=O)c1c(S(=O)(=O)Nc2ccccc2OCC)c(C)n(C)c1C	n	n	n	n	n	n
Cc1nc2ccccc2c(=O)n1/N=C/c1ccncc1	n	n	n	n	18	n
Cn1c(=O)c2nc3ccccc3nc2n(C)c1=O	n	n	n	n	n	n
O=C(N=Nc1c(O)[nH]c2ccc([N+](=O)[O-])cc12)c1cc(-c2ccccc2Cl)nc2ccccc12	n	n	47.4	n	n	n
COc1ccc(-c2csc(NC(=O)CCS(=O)(=O)c3ccccc3)n2)c(OC)c1	n	n	n	+	n	n
Cc1ccccc1N1CCN(C2CCCN(C(=O)CCc3c(C)noc3C)C2)CC1 (stereo not given)	n	n	n	n	n	n
C[C@H](CO)N1C[C@H](C)[C@@H](CN(C)C(=O)c2cccnc2)Oc2ncc(Br)cc2C1=O	x	n	x	n	x	x
COCCN=c1scc(-c2ccco2)n1/N=C/c1ccc(O)c(O)c1O	n	39	54	n	n	n
CCC(C)[C@H](N)c1nnc(SCC(=O)Nc2ccc(C)cc2C)o1 (stereo not given in full)	n	n	n	n	32	n
COc1ccc(C(=O)Nc2nc3ccc(S(C)(=O)=O)cc3s2)cc1OC	n	n	n	n	n	n
COc1ccc(NC(=O)CN(C)C(=O)c2ccc(-c3ccccc3Cl)o2)cc1	n	n	n	n	n	n
SMILES	PP1 counter	NadD block	HCV core dimer	Myeloid diff 2	CTSL1 counter	PP5 primary
COc1ccc(-c2c(C)nn3c(N4CCOCC4)cc(C)nc23)cc1OC	x	n	x	+	x	x
CC1=NN(c2nc(-c3ccccc3)cs2)C(=O)C1N=Nc1ccccc1 (stereo not given)	n	n	n	n	n	n
CCc1nc2c(OCc3cc(Cl)cc(Cl)c3)cccn2c1N(C)C(=O)Nc1ccccc1OC	x	n	x	n	x	x
CCOc1ccc(NC(N)=O)cc1	n	n	n	n	n	n
CC(=O)c1cc(NC(=O)c2ccccc2)c(=O)oc1C	n	n	n	n	n	n
COc1ccc(OC)c(-c2nnc3n2N=C(c2ccc(OC)c(OCC4CC4)c2)CS3)c1	x	n	x	+	x	x
CNc1ccccc1C(C)(C)c1cc(-c2cccc(OC)c2)no1	n	n	n	+	n	n
CN(Cc1cnc2nc(N)nc(N)c2n1)c1ccc(C(=O)N[C@@H](CCC(=O)O)C(=O)O)cc1	n	n	n	+!	n	n
COc1ccccc1OCCn1cc(/C=N/NC(N)=S)c2ccccc21	n	n	n	n	95	n
CN(C)C(=O)CCc1ccc2c3c([nH]c2c1)[C@]1(C)[C@@H](C(=O)N2CCOCC2)C[C@H](CC(=O)NCc2cccc(C(F)(F)F)c2)C(=O)N1CC3	x	n	x	n	x	x
CCOc1ccccc1C=C1SC(=S)N(CC)C1=O	x	n	x	n	x	x
COc1ccc(Cl)cc1C(=O)NC1CC(C)(C)NC(C)(C)C1	x	n	x	n	x	x
Nc1nc(N)c(N=O)c(OCC2CCCCC2)n1	n	n	n	n	104.3	n
O=C1C2=C(NC(=S)NC2c2ccc(Cl)cc2)NC(c2ccc(Cl)cc2)N1c1ccc(Cl)cc1 (stereo not given)	n	n	n	+	n	n
Cn1c(=O)c(NCCc2ccccc2)c2c3c(cccc31)C(=O)c1ccccc1-2	n	n	n	+	n	n
N/C(=N\OS(=O)(=O)c1ccc(Br)cc1)c1ccncc1	n	n	n	n	29.0	n
O=C(COc1ccc(S(=O)(=O)N2CCOCC2)cc1Cl)N1CCCC1	n	n	n	n	n	n
CC(C)c1ccc(O)c(NC(=O)c2ncn[nH]2)c1	n	n	n	n	17	n
Cc1ccc2nc3c(cc(C(=O)NCc4ccco4)c(=N)n3Cc3ccco3)c(=O)n2c1	n	n	70	n	19	n
O=C(COC(=O)CNC(=O)C1CCCCC1)Nc1ccc2ccccc2c1	n	n	n	n	27	n
O=C(CCC(=O)Nc1ccc(F)cc1)N/N=C/c1cccnc1	n	n	n	n	n	n
COCCN1CN(S(=O)(=O)c2cccc(Cl)c2)c2nc3ccccc3nc21	n	n	n	n	n	n
COc1ccc(C2CC(c3cccs3)=NN2C(=O)CCl)cc1OC (stereo not given)	n	n	n	u	58	n
CCOc1ccc(NC(=O)CSc2nnc(C)n2Cc2ccccc2)cc1	16	n	n	n	n	n
COc1cc(/C=C2\CCC(C3CCCC3)C2=O)cc(OC)c1OC (stereo not given)	n	n	n	n	27	n
CCC[n+]1c(C)sc2c3c(ccc21)CCCC3	n	44	n	n	n	n
CNC(=S)Nc1cccc(C(=O)OC)c1	n	n	n	n	n	n
O=C(NC1CCCN(Cc2ccc(Cl)cc2)C1)c1c(F)cccc1F (stereo not given)	n	n	n	n	28.1	n
CCOC(=O)c1nn(-c2ccccc2C)c2nc(-c3ccc(Cl)cc3)c(C#N)c(=O)n12	n	n	56	n	n	n

High-throughput results (PubChem)
